Experimental findings from article PMC5860981 (Journal of immunology (Baltimore, Md. : 1950), 2018) are described below.

What all share (type): cell-based, human
One assay has as its system pDCs. Kind of assay: pDC stimulation with NETs.
The test system of another assay is neutrophils. Kind of assay: PMA-induced NET formation in neutrophils. To be noted: 100 μM, neutrophils stimulated with 25 nM PMA 3 h.
In another assay the test system is NETs. Kind of assay: Detection of LL-37 in NETs by immunofluorescence microscopy. To be noted: 100 μM, PMA-induced NETs, antibody specific for native LL-37. In short, it runs like this: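 Human neutrophils, hypotonically lysed to remove RBCs, seeded at 1 × 10^5 cells on 1% BSA-treated coverslips, 30 min at 37 °C, 5% CO2. Where indicated, 100 μM PAD inhibitor. NETs induced with 25 nM PMA, 3 h. Fixed in 3.7% paraformaldehyde; mouse anti-LL-37 (1:50, 1 h RT), Alexa-Fluor-647 anti-mouse (1:1000, 45 min), Hoechst 1 μg/mL; imaged at 20×.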

Consider `NC(=O)[C@H](CCCN=C(N)CCl)NC(=O)c1ccccc1` [Cl-A, Cl-amidine], for which the “IL-6 in conditioned medium from pDCs treated with NETs generated in the presence of inhibitor” value with pDCs (100 μM inhibitor, ELISA) is listed as “substantial amount of IL-6”. Besides, the “MxA expression in pDCs exposed to NETs pre-treated with inhibitor” value in the assay on pDCs (NETs from neutrophils given 100 μM inhibitor before PMA, real-time PCR) was “upregulated markedly”. The “NET formation and levels of citrullination” value in the assay with neutrophils is “reduced both the levels of citrullination (Figure S3) and NET formation”. Further, the “LL-37 fluorescence spots relative to amount of NETs, versus no inhibitor” value in the assay on NETs worked out at 3 times.
